Experimental data from ChEMBL document CHEMBL3351594, “Cytotoxic dimeric epipolythiodiketopiperazines from the ascomycetous fungus Preussia typharum” (J Nat Prod, 2014).
Active and inactive are the calls of the source. The rule behind the calls is not given here.

Columns and labels:
[1] = Cytotoxicity against human HCT15 cells by SRB method; type: functional
Outline: (§1)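 NCI-60 in vitro drug screening panel. Values are the molar concentrations giving 50% growth inhibition (GI50) and total growth inhibition (TGI).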

[2] = molecular target: mTORC1 (Homo sapiens) (UniProt P42345+Q8N122+Q9BVC4); assay: Inhibition of mTORC1 in human HeLa cells assessed as inhibition of S6 kinase phosphorylation at T389 up to 100 nM after 30 mins by Western blotting analysis; type: cell-based
Chain of mTORC1 (Homo sapiens) (Q8N122 whole entry, looked up, other chains not shown): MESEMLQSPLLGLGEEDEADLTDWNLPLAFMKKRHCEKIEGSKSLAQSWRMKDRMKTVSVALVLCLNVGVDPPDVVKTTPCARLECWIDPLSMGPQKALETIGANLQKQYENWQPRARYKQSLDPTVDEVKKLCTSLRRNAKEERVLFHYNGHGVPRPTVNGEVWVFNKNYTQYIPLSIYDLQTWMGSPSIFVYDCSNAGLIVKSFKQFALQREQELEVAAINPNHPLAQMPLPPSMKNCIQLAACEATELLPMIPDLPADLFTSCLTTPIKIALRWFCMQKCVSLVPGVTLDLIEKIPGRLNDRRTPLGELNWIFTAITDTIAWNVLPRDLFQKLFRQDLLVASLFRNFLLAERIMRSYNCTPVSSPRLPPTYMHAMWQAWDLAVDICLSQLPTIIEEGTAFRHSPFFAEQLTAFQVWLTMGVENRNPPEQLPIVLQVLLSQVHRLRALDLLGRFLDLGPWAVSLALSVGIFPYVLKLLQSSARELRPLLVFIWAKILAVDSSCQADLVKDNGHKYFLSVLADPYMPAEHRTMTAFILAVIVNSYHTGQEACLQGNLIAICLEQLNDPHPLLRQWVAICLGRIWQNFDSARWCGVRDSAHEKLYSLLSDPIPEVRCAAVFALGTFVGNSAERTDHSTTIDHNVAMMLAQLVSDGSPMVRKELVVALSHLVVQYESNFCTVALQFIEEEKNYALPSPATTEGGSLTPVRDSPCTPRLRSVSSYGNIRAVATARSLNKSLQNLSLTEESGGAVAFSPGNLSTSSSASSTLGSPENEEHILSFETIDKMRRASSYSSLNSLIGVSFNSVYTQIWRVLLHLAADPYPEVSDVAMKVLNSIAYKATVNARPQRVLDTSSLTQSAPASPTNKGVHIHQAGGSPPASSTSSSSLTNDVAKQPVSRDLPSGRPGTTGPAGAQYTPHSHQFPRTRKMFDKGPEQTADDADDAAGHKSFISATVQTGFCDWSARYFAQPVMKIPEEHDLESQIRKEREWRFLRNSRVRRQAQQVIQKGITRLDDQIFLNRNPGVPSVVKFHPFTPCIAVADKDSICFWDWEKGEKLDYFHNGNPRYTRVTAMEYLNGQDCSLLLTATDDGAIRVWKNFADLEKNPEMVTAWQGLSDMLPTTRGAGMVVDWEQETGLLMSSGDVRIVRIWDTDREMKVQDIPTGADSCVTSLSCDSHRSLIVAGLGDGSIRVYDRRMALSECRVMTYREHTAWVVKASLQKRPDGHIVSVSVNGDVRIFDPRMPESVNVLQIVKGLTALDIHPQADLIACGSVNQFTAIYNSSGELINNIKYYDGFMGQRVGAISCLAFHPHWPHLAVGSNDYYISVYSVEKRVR
Chain of mTORC1 (Homo sapiens) (Q9BVC4 whole entry, looked up, other chains not shown): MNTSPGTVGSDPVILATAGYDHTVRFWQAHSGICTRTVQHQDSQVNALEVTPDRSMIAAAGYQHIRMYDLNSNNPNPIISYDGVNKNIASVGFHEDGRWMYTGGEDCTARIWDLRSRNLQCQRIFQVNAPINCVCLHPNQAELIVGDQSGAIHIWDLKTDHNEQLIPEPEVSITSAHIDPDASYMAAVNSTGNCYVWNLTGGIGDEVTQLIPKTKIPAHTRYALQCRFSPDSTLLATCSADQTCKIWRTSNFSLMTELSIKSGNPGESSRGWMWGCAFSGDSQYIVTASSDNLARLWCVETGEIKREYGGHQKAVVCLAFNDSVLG
Outline: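 HeLa whole-cell lysates after vehicle or compound treatment; equal protein on SDS-PAGE, PVDF blot probed for S6 kinase, P-T389-S6 kinase and actin, ECL detection.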

[3] = test system: Malme-3M; assay: Cytotoxicity against human MALME-3M cells by SRB method; type: functional; outline: as §1
[4] = Cytotoxicity against human HCT116 cells by SRB method; type: functional; outline: as §1
[5] = test system: NCI-H522; assay: Cytotoxicity against human NCI-H522 cells by SRB method; type: functional; outline: as §1
[6] = Antitumor activity against human UACC62 cells xenografted in athymic nude mouse at 1.5 mg/kg, ip administered every 4 days relative to untreated control; type: functional, UACC-62; settings: route intraperitoneal
Outline: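 Female athymic nude mice received 2 × 10^6 UACC-62 cells sc into each flank, bilaterally. They were randomized at median tumor volume 150 mm3, n = 5 mice/group. Dosing was ip at 1.5 mg/kg every 4 days, in DMSO–Cremophor (1:1) diluted in 200 μL DPBS (DMSO and Cremophor ≤2.5% final). Tumors were measured twice weekly by caliper. T/C% = (treated final − initial mean volume) ÷ (untreated final − initial) × 100.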

[7] = test system: MDA-MB-435; assay: Cytotoxicity against human MDA-MB-435 cells by SRB method; type: functional; outline: as §1
[8] = test system: MCF7; assay: Cytotoxicity against human MCF7 cells by SRB method; type: functional; outline: as §1
[9] = test system: SF-539; assay: Cytotoxicity against human SF539 cells by SRB method; type: functional; outline: as §1
[10] = Cytotoxicity against human UACC62 cells assessed as inhibition of colony formation at 5 nM incubated for 4 hrs followed by compound washout measured after 14 days relative to vehicle-treated control; type: functional; settings: UACC-62
Outline: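 Clonogenic test: 600 UACC-62 cells (RPMI1640, 10% FBS, gentamicin) adhered, exposed 4 h to vehicle (DMSO) or compound, washed with DPBS, fresh medium, grown 14 days; fixed, 0.5% crystal violet in 10% methanol, colonies counted; duplicate/triplicate, n = 2–4 experiments; one-way ANOVA with Dunnett's vs vehicle.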

[11] = test system: CCRF-CEM; assay: Cytotoxicity against human CCRF-CEM cells by SRB method; type: functional; outline: as §1
[12] = Cytotoxicity against human UACC62 cells by SRB method; type: functional
Outline: (§2)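 NCI-60 in vitro screen panel of human tumor lines; GI50 (molar concentration giving 50% growth inhibition) and TGI (total growth inhibition) taken from dose–response data.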

[13] = Cytotoxicity against human SKOV3 cells by SRB method; type: functional; settings: SK-OV-3
Outline: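 SRB assay in SK-OV-3 cells; percent cell growth per Boyd et al.; GI50, TGI and LC50 fitted from dose–response curves of percent growth; mean ± SE, n = 3 or 4 independent experiments.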

[14] = Cytotoxicity against human PC3 cells by SRB method; type: functional; outline: as §1
[15] = test system: LOX IMVI; assay: Cytotoxicity against human LOXIMVI cells by SRB method; type: functional; outline: as §1
[16] = test system: RXF 393; assay: Cytotoxicity against human RXF393 cells by SRB method; type: functional; outline: as §1
[17] = test system: Mus musculus; assay: Toxicity in athymic nude mouse xenografted with human UACC62 cells assessed as rapid and persistent weight loss at 10 mg/kg, ip; type: organism-based, UACC-62; design: dose 10 mg/kg, route intraperitoneal; settings: in vivo
[18] = test system: MDA-MB-231; assay: Cytotoxicity against human MDA-MB-231 cells by SRB method; type: functional; outline: as §1
[19] = Cytotoxicity against human OVCAR8 cells by SRB method; type: functional; outline: as §1
[20] = test system: A549; assay: Cytotoxicity against human A549 cells by SRB method; type: functional; outline: as §1
[21] = test system: SK-OV-3; assay: Resistance ratio of GI50 for human P-gp expressing SKOV3-M6/6 cells to GI50 for human SKOV3 cells; type: functional
Outline: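 SRB assay in SK-OV-3 and its P-gp/MDR1 single-cell clone SK-OV-3/MDR-1-6/6; GI50 from percent growth dose–response curves, n = 3 or 4 independent experiments; relative resistance taken as ratio of GI50 in the MDR line to parental.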

[22] = test system: 786-0; assay: Cytotoxicity against human 786-0 cells by SRB method; type: functional; outline: as §1
[23] = test system: SNB-19; assay: Cytotoxicity against human SNB19 cells by SRB method; type: functional; outline: as §2
[24] = test system: TK-10; assay: Cytotoxicity against human TK10 cells by SRB method; type: functional; outline: as §2
[25] = test system: NCI-H322M; assay: Cytotoxicity against human NCI-H322M cells by SRB method; type: functional; outline: as §1
[26] = test system: RPMI-8226; assay: Cytotoxicity against human RPMI8226 cells by SRB method; type: functional; outline: as §1
[27] = test system: HOP-62; assay: Cytotoxicity against human HOP62 cells by SRB method; type: functional; outline: as §1
[28] = Cytotoxicity against human OVCAR5 cells by SRB method; type: functional; outline: as §1
[29] = test system: T47D; assay: Cytotoxicity against human T47D cells by SRB method; type: functional; outline: as §2
[30] = test system: KM12; assay: Cytotoxicity against human KM12 cells by SRB method; type: functional; outline: as §1
[31] = test system: HeLa; assay: Cytotoxicity against human HeLa cells; type: functional
[32] = read-out: LC50 (the source's name)

CC(C)[C@@]12SS[C@]3(C(=O)N1C)[C@@H](O)[C@]1(C45c6ccccc6N[C@H]4N4C(=O)[C@@]6(CO)SS[C@@]4(C(=O)N6C)[C@H]5O)c4ccccc4N[C@@H]1N3C2=O (stereo partly specified)
GI50 ([1]; HCT-15): 17 nM | TGI ([1]; HCT-15): 89.1 nM | CC50 ([1]; HCT-15, read-out: LC50 (the source's name)): 479 nM | inhibition [2]: inactive | GI50 [3]: 7.8 nM | TGI [3]: 18.6 nM | CC50 [3, 32]: 45.7 nM | GI50 ([4]; HCT-116): 12.3 nM | TGI ([4]; HCT-116): 51.3 nM | CC50 ([4]; HCT-116, read-out: LC50 (the source's name)): 162 nM | GI50 [5]: 8.5 nM | TGI [5]: 17.8 nM | CC50 [5, 32]: 38 nM | T/C [6]: 67% | GI50 [7]: 10.7 nM | TGI [7]: 28.8 nM | CC50 [7, 32]: 120 nM | GI50 [8]: 10 nM | TGI [8]: 55 nM | CC50 [8, 32]: 166 nM | GI50 [9]: 15.1 nM | TGI [9]: 58.9 nM | CC50 [9, 32]: 200 nM | inhibition at 0.005 µM [10]: 38% | GI50 [11]: 9.3 nM | TGI [11]: 38 nM | CC50 [11, 32]: > 50000 nM | GI50 ([12]; UACC-62): 18.2 nM | TGI ([12]; UACC-62): 72.4 nM | CC50 ([12]; UACC-62, read-out: LC50 (the source's name)): 295 nM | GI50 [13]: 11.5 nM | LC50 [13]: 190 nM | TGI [13]: 33.9 nM | GI50 ([14]; PC-3): 15.5 nM | TGI ([14]; PC-3): 60.3 nM | CC50 ([14]; PC-3, read-out: LC50 (the source's name)): 209 nM | GI50 [15]: 8.3 nM | TGI [15]: 21.4 nM | CC50 [15, 32]: 46.8 nM | GI50 [16]: 7.8 nM | TGI [16]: 14.8 nM | CC50 [16, 32]: 28.2 nM | Activity [17]: 5% | GI50 [18]: 18.6 nM | TGI [18]: 70.8 nM | CC50 [18, 32]: 324 nM | GI50 ([19]; OVCAR-8): 9.5 nM | TGI ([19]; OVCAR-8): 19.1 nM | CC50 ([19]; OVCAR-8, read-out: LC50 (the source's name)): 38 nM | GI50 [20]: 26.3 nM | TGI [20]: 93.3 nM | CC50 [20, 32]: 263 nM | Ratio [21]: 1.7 | GI50 [22]: 11.7 nM | TGI [22]: 26.3 nM | CC50 [22, 32]: 70.8 nM | GI50 [23]: 112 nM | TGI [23]: 513 nM | CC50 [23, 32]: 1660 nM | GI50 [24]: 11.7 nM | TGI [24]: 24.5 nM | CC50 [24, 32]: 57.5 nM | GI50 [25]: 20 nM | TGI [25]: 102 nM | CC50 [25, 32]: 490 nM | GI50 [26]: 12.3 nM | TGI [26]: 34.7 nM | CC50 [26, 32]: > 50000 nM | GI50 [27]: 11.7 nM | TGI [27]: 30.9 nM | CC50 [27, 32]: 110 nM | GI50 ([28]; OVCAR-5): 52.5 nM | TGI ([28]; OVCAR-5): 138 nM | CC50 ([28]; OVCAR-5, read-out: LC50 (the source's name)): 363 nM | GI50 [29]: 9.1 nM | TGI [29]: 26.3 nM | CC50 [29, 32]: 102 nM | GI50 [30]: 19.5 nM | TGI [30]: 87.1 nM | CC50 [30, 32]: 295 nM | GI50 [31]: 20 nM
